Compounds with a hit are over-represented: about 3.5% of the library has one in this group of screens.
FLuc stim CS: firefly luciferase counter-screen for stimulation assays; ATPlite luciferase biochemical, luminescence, 10 min; 0 = ATP-free wells, 1 = DMSO control; activation factor at 10 µM; 200,000 tested, under 10 active; AID 1027;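 active = luciferase activation factor, scaled between plate controls, of at least 2 with compound at 10 µM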
Target sequence (P08659 whole entry, looked up): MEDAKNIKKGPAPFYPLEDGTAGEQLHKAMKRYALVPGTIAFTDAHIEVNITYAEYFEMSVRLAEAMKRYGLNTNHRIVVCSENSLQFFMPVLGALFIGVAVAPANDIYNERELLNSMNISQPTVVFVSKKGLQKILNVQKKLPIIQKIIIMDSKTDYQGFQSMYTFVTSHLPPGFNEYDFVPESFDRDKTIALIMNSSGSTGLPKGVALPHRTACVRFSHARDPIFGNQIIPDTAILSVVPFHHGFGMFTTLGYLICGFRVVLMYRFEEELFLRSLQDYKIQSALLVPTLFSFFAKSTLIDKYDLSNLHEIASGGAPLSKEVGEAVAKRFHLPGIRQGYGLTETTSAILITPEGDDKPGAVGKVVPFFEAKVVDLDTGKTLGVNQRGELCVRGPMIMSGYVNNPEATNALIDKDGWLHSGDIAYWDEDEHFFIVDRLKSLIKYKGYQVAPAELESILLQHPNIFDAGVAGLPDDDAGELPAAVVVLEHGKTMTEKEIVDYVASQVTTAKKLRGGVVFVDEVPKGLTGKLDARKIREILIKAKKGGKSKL
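System: cell-free luciferase reagent; medium: PBS as buffer for the ATP substrate; doses: test compounds dosed from 2 mM stocks in 100% DMSO; incubation: 10 min, room temperature; measured by: luminescence from luciferase reaction; read-out: luciferase activation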
STAT1 act: STAT1 signaling activation | NIH 3T3 STAT1-luciferase reporter, IFN-gamma, luminescence; 100% = IFN-gamma alone, no compound | activation (% of control), % at 5.5 µM | 2.6% of 200,000 active | AID 932;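 active = activation above the screen-wide mean activation plus 3 SD, cut at about 130% in these data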;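 note: raw ratio to IFN-gamma control signal so 100% means no change and 0% no light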
APP 5'UTR act: APP 5'UTR luciferase reporter activation | SH-SY5Y APP 5'UTR luciferase reporter, luminescence; zero percent = DMSO vehicle wells | activation, % at 2 µM | 1% of 190,000 active;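 active = activation above a set limit, based on mean plus 3 SD of controls, cut at about 140% in these data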
NF-kB expr up: raises NF-kB expression in human neuronal cells; AID 1239; fold change at 12.5 µM; NF-kB reporter expression; stronger effect = higher value; 1.6% of 190,000 active; in the data active = fold change above about 3.3
FLuc inh counter: inhibits firefly luciferase, flagging false hits in luciferase inhibition screens. P08659. ATPLite firefly luciferase biochemical luminescence, 10 min. inhibition, % at 10 µM. 1.5% of 200,000 active. AID 1006;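 active = inhibition above about 50% when tested at 10 µM, limit read from the data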
Pf gamet viab: kills late stage P. falciparum gametocytes. P. falciparum stage V gametocytes, ATP luminescence, 24 h. inhibition, % at 10.9 µM. 0.065% of 150,000 active;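 active = inhibition above the mean plus 3 SD of compounds within the control limits, set per campaign, cut at about 38% in these data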;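 note: 0% = DMSO wells and 100% = medium only without gametocytes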
Active calls of the source: *.

For O=C(/C=C/Nc1ccc(S(=O)(=O)Nc2cnc3ccccc3n2)cc1)c1ccccc1 the results were Pf gamet viab 5.4.
COc1ccc(C(=O)Cc2ccc3c(c2)OCO3)c(O)c1 was read as FLuc stim CS 0.8, STAT1 act 147.1*, APP 5'UTR act 129.1, NF-kB expr up 2.52, FLuc inh counter 18.3 and Pf gamet viab -12.6.
For c1ccc2sc(-c3ccncc3)nc2c1 the results were Pf gamet viab 4.0.
Screening C=CCNC(=O)CN1C(=O)c2cccc3cccc1c23 returned Pf gamet viab -4.3.
`CCN(CC)c1ccc(C(=O)OCC(=O)Nc2sccc2C#N)cc1` gave FLuc stim CS 1, STAT1 act 123.0, APP 5'UTR act 45.4, NF-kB expr up 2.11, FLuc inh counter 0.6 and Pf gamet viab 2.5.
For CCC(C)c1ccc(NC(=O)CN(C)CC(=O)Nc2cccc(OC)c2)cc1 (centres undefined) the results were FLuc stim CS 1, STAT1 act 104.3, APP 5'UTR act -2.3, NF-kB expr up 0.98, FLuc inh counter -3.2 and Pf gamet viab -0.7.
Screening Cc1cccc(Cc2nnc(CCC(=O)N(CC3CC3)CC3CCCO3)o2)c1 (centres undefined) returned FLuc stim CS 1, STAT1 act 136.1*, APP 5'UTR act 50.0, NF-kB expr up 2.44 and FLuc inh counter -2.9.
CCOC(=O)N/N=C/c1cc(C)n(-c2ccccc2)c1C was read as FLuc stim CS 0.6, STAT1 act 109.9, APP 5'UTR act 13.0, NF-kB expr up 1.4, FLuc inh counter 37.9 and Pf gamet viab 10.0.
`Cc1ccc(NC(=O)c2snc3c(=O)[nH]cnc23)cc1C` gave FLuc stim CS 1, STAT1 act 103.2, APP 5'UTR act 6.7, NF-kB expr up 1.23 and FLuc inh counter -3.8.
Screening COc1ccc(C(=O)/C=C/Nc2ccc([N+](=O)[O-])cc2)cc1 returned FLuc stim CS 0.9, STAT1 act 132.2*, APP 5'UTR act 29.3, NF-kB expr up 1.24, FLuc inh counter 5.5 and Pf gamet viab 20.6.
`Cc1ccc(C(=O)NCCn2ccc3ccccc32)cc1[N+](=O)[O-]` gave FLuc stim CS 1.1, STAT1 act 111.2, APP 5'UTR act -2.9, NF-kB expr up 1.34, FLuc inh counter -6.0 and Pf gamet viab 13.8.
`N/C(=N\OC(=O)c1ccc([N+](=O)[O-])cc1)c1cccnc1` gave FLuc stim CS 0.1, STAT1 act 121.4, APP 5'UTR act 24.6, NF-kB expr up 1.7 and FLuc inh counter 94.2*.
`Cc1ccccc1OCCn1cnc2c(N)ncnc21` gave FLuc stim CS 1, STAT1 act 129.4*, APP 5'UTR act 2.2, NF-kB expr up 1.6 and FLuc inh counter 1.4.
`Cc1cc(C)cc(NC(=O)c2cccc(C(=O)Nc3cc(C)cc(C)c3)n2)c1` gave Pf gamet viab 21.8.
`Cc1cc(C(=O)N/N=C/c2cccc(OC(=O)c3ccco3)c2)n[nH]1` gave FLuc stim CS 0.9, STAT1 act 97.8, APP 5'UTR act 4.2, NF-kB expr up 1.5, FLuc inh counter 12.1 and Pf gamet viab 10.3.
Screening Cc1nc2ccc(NC(=O)Cc3cccc(F)c3)cc2s1 returned FLuc stim CS 1, STAT1 act 114.8, APP 5'UTR act 58.9, NF-kB expr up 1.58, FLuc inh counter 4.2 and Pf gamet viab -13.3.
`CCc1nnc(NC(=S)Nc2ccccc2)s1` gave FLuc stim CS 0.8, STAT1 act 131.8*, APP 5'UTR act 48.6, NF-kB expr up 3.34*, FLuc inh counter 18.0 and Pf gamet viab 6.0.
`Cc1cccc(N/C=C(\[N+](=O)[O-])S(=O)(=O)c2ccccc2)c1C` gave FLuc stim CS 1, STAT1 act 100.1, APP 5'UTR act -2.3, NF-kB expr up 1.35, FLuc inh counter -3.6 and Pf gamet viab -7.5.
COc1ccc(NC(=O)CSc2nc(N)c3cc4c(nc3n2)CCCC4)cc1 was read as FLuc stim CS 0.4, STAT1 act 105.7, APP 5'UTR act 37.7, NF-kB expr up 1.14 and FLuc inh counter 61.6*.
`O=C(Nc1ccc(N2CCCCC2)cc1)c1ccc(F)cc1F` gave Pf gamet viab 20.0.
Cc1ccc(OCc2ccc(C(=O)N3CCOCC3)cc2)cc1C was read as FLuc stim CS 0.9, STAT1 act 141.7*, NF-kB expr up 1.76 and FLuc inh counter 9.4.
CC(C)CN1CCC(=O)N(CCSc2ccccc2)CC1 was read as Pf gamet viab -0.8.
O=C(NCCc1ccc(F)cc1)c1ccc([N+](=O)[O-])cc1 was read as FLuc stim CS 0.8, STAT1 act 137.2*, APP 5'UTR act 96.4, NF-kB expr up 2.19, FLuc inh counter 19.2 and Pf gamet viab 6.6.
`COc1ccc(-c2cc3nnc(-c4ccccc4)nc3s2)cc1` gave FLuc stim CS 0.8, STAT1 act 134.6*, APP 5'UTR act 27.7, NF-kB expr up 1.09 and FLuc inh counter 24.3.
Screening CNC(=S)N/N=C/c1c(C)nn(-c2ccccc2)c1Cl returned FLuc stim CS 1, STAT1 act 107.9, APP 5'UTR act -1.3, NF-kB expr up 1.2 and FLuc inh counter 3.2.
For COc1ccc(/C(N)=N/OC(=O)CSc2ccccc2)cc1OC the results were FLuc stim CS 1.1, STAT1 act 145.4*, APP 5'UTR act 42.2, NF-kB expr up 2.76 and FLuc inh counter -6.2.
`COc1ccc(OC)c(Nc2nc(-c3cccs3)cs2)c1` gave FLuc stim CS 1.1, STAT1 act 110.2, APP 5'UTR act 1.0, NF-kB expr up 1.09 and FLuc inh counter -9.4.
For COc1ccc(S(=O)(=O)Cc2ccc(C(=O)NCCCN(C)c3ccccc3)o2)cc1 the results were FLuc stim CS 1.1, STAT1 act 86.9, APP 5'UTR act -6.0, NF-kB expr up 1.39 and FLuc inh counter -9.9.
`C/C(=N\NC(=O)C(N)=O)c1ccc(Br)cc1` gave FLuc stim CS 1, STAT1 act 94.4, APP 5'UTR act 3.9, NF-kB expr up 1.36, FLuc inh counter -0.9 and Pf gamet viab 13.4.
Screening CCc1ccc(C(=O)COC(=O)c2n[nH]c3ccccc23)cc1 returned FLuc stim CS 0.4, STAT1 act 123.9, APP 5'UTR act 99.6, NF-kB expr up 5.47*, FLuc inh counter 62.6* and Pf gamet viab -2.0.
Screening O=C(Nc1cc(-c2ccccc2)nn1-c1c(Cl)cccc1Cl)c1ccc(F)cc1 returned Pf gamet viab -39.6.
`CCOC(=O)c1cc(-c2ccccc2C)n(CC2CC(c3cccc([N+](=O)[O-])c3)=NO2)n1` (centres undefined) gave Pf gamet viab -16.0.
